TCR-CD3 inh – inhibitors of human TCR-CD3 interaction. TAMRA-labeled TCR probe fluorescence, biochemical. inhibition, % at 9.4 µM. actives 0.37% (n = 360,000). AID 651800; in the data active = inhibition above about 19%;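 also: recombinant mutant TCR 2C K166C tagged with TAMRA read by polarization; 0% = receptor in buffer alone and 100% = receptor with positive control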
DDE Tn6 FP inh – disrupts Tn6 cyclic peptide binding to fibrin D-Dimer-E complex. P02675. Fibrin DD(E) TRITC-Tn6 fluorescence polarization displacement. inhibition, % at 8.3 µM. actives 0.21% (n = 370,000). AID 720509;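 active = inhibition above a per-campaign cutoff: mean of compounds within control limits plus 3 SD, cut at about 15% in these data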;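 also: 0% = median of all compound wells on the plate and 100% = blocking peptide control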
DDE Tn7 FP inh – inhibitors of Tn7 peptide binding to human fibrin DD(E). inhibition, % at 8.3 µM. AID 720508. actives 0.13% (n = 370,000). FP displacement of FITC-Tn7 peptide from fibrin DD(E); 0% = median of compound wells per plate;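 active = inhibition above the mean of compounds falling within the control limits plus 3 SD of them, cut at about 14% in these data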;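 also: 0% = plate median of compound wells and 100% = 10 µM Aha-Tn7 peptide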
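assay system = human clot-derived fibrin DD(E) complex | quantity = Fibrin-DD(E) at 2 µM final | timing = 10 min preincubation, 3 h with tracer, room temperature | signal = fluorescence polarization | measure = percent inhibition | benchmarks = high control wells with 10 µM unlabelled Aha-Tn7 peptide (full inhibition) | replicates = singlicate testing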
ABHD4 inh – inhibits mouse alpha/beta hydrolase domain 4; actives 0.54% (n = 370,000); AID 720543; inhibition, % at 8.92 µM; purified mABHD4, FP-Rh probe fluorescence polarization; Q8VD66;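 active = inhibition exceeding the mean over every tested compound plus 3 SD, cut at about 30% in these data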;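 also: 0% = plate median of compound wells and 100% = S159A mutant with DMSO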
Target sequence (Q8VD66 whole entry, looked up, the tested form may be a part): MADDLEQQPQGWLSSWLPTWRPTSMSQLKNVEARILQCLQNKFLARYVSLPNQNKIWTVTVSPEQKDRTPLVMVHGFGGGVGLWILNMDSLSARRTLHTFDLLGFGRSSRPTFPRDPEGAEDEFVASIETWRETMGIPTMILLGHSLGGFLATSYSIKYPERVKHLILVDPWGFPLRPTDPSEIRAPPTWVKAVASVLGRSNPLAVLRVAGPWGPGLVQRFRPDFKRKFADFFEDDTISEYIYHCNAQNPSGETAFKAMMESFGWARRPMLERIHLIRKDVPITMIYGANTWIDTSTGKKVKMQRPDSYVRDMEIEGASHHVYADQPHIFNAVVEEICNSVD
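Test system: mouse ABHD4 enzyme, wild type. Reagent: FP-Rh fluorescent activity-based probe, added after compound pre-incubation. Timing: pre-incubation 45 min, probe exposure 60 min, at 25 °C. Technique: FP readout, ex 525 nm / em 598 nm. Benchmarks: high control S159A mutant with DMSO, low control median of compound wells.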
HTRA1 inh – blocks human HTRA1 serine peptidase. Q92743. recombinant HTRA1, FP-rhodamine activity-based probe, fluorescence polarization. inhibition, % at 5.96 µM. actives 0.5% (n = 340,000); in the data active = inhibition above about 36%;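 also: 0% = enzyme with DMSO and 100% = wells lacking enzyme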
SIAE inh – inhibitors of human sialic acid acetylesterase SIAE; SIAE FP-Rh probe binding, fluorescence polarization; inhibition, % at 9.66 µM; actives 0.69% (n = 370,000); AID 1053197;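 active = inhibition above a cutoff: mean of compounds within the control limits plus 3 SD of those, cut at about 17% in these data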;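 also: 0% = plate median of compound wells and 100% = probe without SIAE protein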
HTRA1 conf – confirmation of human HTRA1 inhibitors. shares compounds with HTRA1 inh. recombinant HTRA1, FP-rhodamine activity-based probe, fluorescence polarization. inhibition, % at 5.96 µM. actives 66% (n = 1,600). AID 540248;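 active = mean inhibition over three repeats above a set limit taken from the earlier primary screen, cut at about 37% in these data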;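 also: 0% = HTRA1 with DMSO and 100% = wells lacking HTRA1; inhibitors block probe binding so polarization drops and inhibition rises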
* hit, by the source's call; x = no result given. Hits are enriched below; roughly 1.8% of the tested compounds scored in any of these assays.

SMILES | TCR-CD3 inh | DDE Tn6 FP inh | DDE Tn7 FP inh | ABHD4 inh | HTRA1 inh | SIAE inh | HTRA1 conf
Oc1cccc(Nc2c3ccccc3nc3ccccc23)c1 | 4 | 2 | 5 | 10 | 10 | 4 | x
COc1ccc(C(=O)Nc2nc(CC(=O)NCCc3ccccc3)cs2)cc1 | 4 | 12 | 0 | -5 | -10 | -1 | x
Cc1ccccc1OCC(=O)N/N=C1\CC(=O)CC(C)(C)C1 | 7 | -4 | 2 | -6 | 3 | 4 | x
CO[C@H]([C@H](C)/C=C/N(C)C=O)[C@@H](C)C(=O)CC[C@H](C)[C@H](O)[C@H](C)[C@H]1OC(=O)/C=C/C(C)=C/C[C@H](O)C[C@@H]2C=CC[C@@H](C[C@H](OC)[C@@]3(CO3)[C@@H](OC)C[C@@H](OC)[C@@H]1C)O2 | x | -3 | 0 | 5 | x | 3 | x
N#C/C(=C\c1cccnc1)C(=O)Nc1ccccc1 | 4 | -3 | 1 | -4 | 0 | 2 | x
Cn1c(SCC(=O)c2ccc(O)c(O)c2)nnc1-c1ccccc1 | 6 | -4 | 6 | 25 | 13 | 8 | x
COc1ccc(-n2c(C)cc(-c3csc(N)n3)c2C)cc1 | -5 | 4 | -5 | 21 | 39* | 14 | 32
O=c1cc(CN2CCN(Cc3ccccc3)CC2)c2ccc(O)c(O)c2o1 | 11 | -3 | 8 | 19 | 61* | 1 | 70*
COc1cc(C(=O)Oc2c(CN3CCOCC3)cc(Cl)c3cccnc23)cc(OC)c1OC | x | x | x | x | 50* | x | 71*
COc1ccc(-n2c(SCC(=O)Nc3ccccc3-c3ccccc3)nnc2-c2ccccn2)cc1 | x | 13 | 2 | -3 | x | 1 | x
CCCn1c(CNc2ccccc2O)nc2ccccc21 | -5 | -1 | -3 | 27 | 44* | 6 | 59*
CC(=O)Oc1cc(C(=O)OCC(=O)NC23CC4CC(CC(C4)C2)C3)cc(OC(C)=O)c1OC(C)=O | 49* | 2 | 0 | 24 | 66* | 10 | 75*
COc1ccc(OC)c(/C=C/c2ccc3cccc(O)c3n2)c1 | -4 | 2 | 3 | -1 | -2 | 4 | x
COc1ccc2c(c1)CN1C(=O)N(Cc3ccc(F)cc3)S(=O)(=O)CC21 (configuration not stated) | x | 3 | -2 | -6 | x | 2 | x
CCn1nc([N+](=O)[O-])c(C(C#N)c2nc3ccccc3n2C)c(Cl)c1=O (configuration not stated) | 1 | 3 | -5 | 19 | 11 | 3 | x
N[C@H](C(=O)Nc1ccc(Cl)cc1C(=O)c1ccc[nH]1)c1ccccc1 | x | -2 | -1 | -2 | x | -2 | x
COC(=O)C1CN(C2CCCC2)CCS(=O)(=O)N1Cc1ccc(Cl)cc1 (configuration not stated) | x | -3 | 0 | 2 | x | -7 | x
COc1ccc(-c2noc(C3CCCN(C(=O)N[C@@H]4C[C@H]4c4ccccc4)C3)n2)cc1 (some centres not stated) | x | -5 | 5 | -15 | x | -3 | x
O=C(Oc1c(Cl)cc(Cl)c2cccnc12)c1ccco1 | 3 | -1 | -3 | 16 | 59* | 7 | 54*
O=C1CC(Nc2ccc(N3CCOCC3)cc2)C(=O)N1c1cccc(C(F)(F)F)c1 (configuration not stated) | x | x | x | x | 61* | x | 14
O=C(CSc1nc2ccccc2[nH]1)NN=Cc1ccccc1C(=O)O | x | 2 | 9 | -2 | x | 2 | x
Cc1cc2c(N=O)c(NO)ccc2[nH]1 | x | x | x | x | 40* | x | 74*
On1onc2c3cc(-c4ccccc4)nc3ccc21 | 0 | -6 | 2 | -18 | 2 | 18* | x
COc1ccc(OC)c(CN2C(=O)CSCCC2(C)c2nnnn2C2CCCC2)c1 (configuration not stated) | x | -1 | -3 | 4 | x | -3 | x
O=S(=O)(Nc1cc(Sc2ncn[nH]2)c(O)c2ccccc12)c1ccccc1 | 2 | 1 | 1 | 21 | x | 9 | x
SMILES | TCR-CD3 inh | DDE Tn6 FP inh | DDE Tn7 FP inh | ABHD4 inh | HTRA1 inh | SIAE inh | HTRA1 conf
O=C(CCc1ccccc1)N[C@H]1[C@@H](OC(=O)c2ccc([N+](=O)[O-])cc2)CCC[C@]12C(=O)N(Cc1ccccc1)c1ccccc12 | x | -9 | -6 | -2 | x | 3 | x
CC(C)(C)c1ccc(O)c(N=Cc2cc(Br)ccc2O)c1 | 9 | 6 | -5 | 18 | 41* | 8 | 42*
O=C(Nc1nc2ncccn2c1-c1ccc(F)c(F)c1)c1ccc(F)cc1 | x | -6 | -7 | -1 | x | -1 | x
Cc1cc(N(CCO)CCO)ccc1C(c1ccc(N(CCO)CCO)cc1C)c1ccccc1Cl | 6 | -2 | 1 | 16 | 41* | 10 | 30
CCOC(=O)/C(=N\Nc1ccc(OC)cc1)c1csc(Nc2ccccc2)n1 | 5 | -7 | -9 | 13 | 43* | 15 | 28
O=[N+]([O-])c1cc2c(cc1C=Nc1ccccc1)OCO2 | x | x | x | x | 51* | x | 4
C(=N\NC1=Nc2cccc3cccc1c23)/c1ccccn1 | 4 | -2 | -1 | 21 | 49* | -2 | 50*
Cc1ccc(Nc2nc(-c3c(C)nc4ncccn34)cs2)cc1 | -2 | -2 | 4 | 19 | 6 | 4 | x
COc1cc(Br)c(/C=C/c2ccc3cccc(O)c3n2)cc1OC | 0 | -3 | 3 | 9 | 10 | 8 | x
O=C(/C=C/c1cccs1)NC(=S)NNC(=O)c1ccccc1O | -11 | -8 | 6 | 6 | 48* | 6 | 58*
COc1ccc(NC(=O)N(CCc2c(C)[nH]c3ccccc23)Cc2cccs2)cc1OC | x | -1 | -6 | 5 | x | 10 | x
CCOC(=O)C1CCCN(C2=C(NS(=O)(=O)c3ccc(Br)cc3)C(=O)c3ccccc3C2=O)C1 (configuration not stated) | 3 | -9 | 2 | 25 | 46* | 13 | 62*
Cc1cc(N=Nc2ccccc2)c(NCC(O)C(O)C(O)CO)cc1C (configuration not stated) | -7 | -2 | 2 | 14 | 45* | 4 | 39*
OCCCN1CCC2(CCC(c3ccccc3)CC2)C1 (configuration not stated) | x | -2 | 5 | -1 | x | 1 | x
O=C(NC1CCCCN(Cc2cccc(C(F)(F)F)c2)C1=O)c1cccc(C(F)(F)F)c1 (configuration not stated) | x | 2 | 3 | -4 | x | -1 | x
O=C(Oc1c(CN2CCOCC2)cc(Cl)c2cccnc12)c1cccs1 | -8 | -7 | -2 | 7 | 44* | 9 | 11
COc1ccc(C2=CC(=O)N(Nc3ccccc3)C2=O)cc1 | 7 | -11 | -7 | 17 | x | 1 | x
O=C(O[C@@H]1OC2COC(=O)c3cc(O)c(O)c(O)c3-c3c(cc(O)c(O)c3O)C(=O)O[C@@H]([C@H]1O)[C@@H]2O)c1cc(O)c(O)c(O)c1 | x | x | x | x | 41* | x | x
COc1cccc(C2Nc3c(F)cc(Br)cc3C3C=CCC32)c1OC (configuration not stated) | 2 | -3 | -2 | 1 | 44* | 2 | -19
